In ChEMBL document CHEMBL2021913, “Synthesis and biological evaluation of some novel thiazole substituted benzotriazole derivatives” (2012):
Converted amounts (≈) assume the structure as drawn. The source made the active and inactive calls. No cut-off for these calls is given here.

Tests used:
Type in all cases: functional
Pseudomonas aeruginosa [1] = experiment: Antimicrobial activity against Pseudomonas aeruginosa 2036 at 128 ug/disc at 35 degC after 24 hrs by agar-well diffusion assay; conditions: for zone of inhibition at 128 µg/disc: Pseudomonas aeruginosa, 2036, 24 h, read-out: DIZ
Summary of the method: (§1)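 Agar-well diffusion: 24 h bacterial cultures adjusted to 0.5 McFarland (1.5 × 10⁸ CFU/mL) and mixed into molten Mueller-Hinton agar before pouring. 6 mm wells punched and each filled with 50 µL of compound stock or control. Plates incubated 35 °C for 24 h. Zone of growth inhibition diameter measured with vernier caliper.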

Bacillus subtilis [2] = experiment: Antimicrobial activity against Bacillus subtilis 2250 at 35 degC after 18 to 24 hrs by NCCLS method based antimicrobial assay; conditions: for MBC: read-out: MBC99.9
Candida albicans [3] = experiment: Ratio of MFC99.9 to MIC90 for Candida albicans 3471 at 35 degC after 48 hrs by CLSI method based antimicrobial assay
Summary of the method: (§2)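 Broth microdilution following CLSI guidelines over 256 to 1 µg/mL. MIC90 is the lowest concentration completely inhibiting growth. For MFC, 0.1 mL from each tube spread on agar and CFU counted after 48 h at 35 °C; MFC is lowest concentration killing 99.9% of inoculum. MFC/MIC ratio calculated: […], ≤4 as fungicidal.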

Aspergillus niger [4] = experiment: Antimicrobial activity against Aspergillus niger 545 at 35 degC after 48 hrs by CLSI method based antimicrobial assay; summary of the method: as §2
Candida albicans [5] = experiment: Antimicrobial activity against Candida albicans 3471 at 128 ug/disc at 37 degC after 24 to 72 hrs by agar-well diffusion assay; conditions: for zone of inhibition at 128 µg/disc: read-out: DIZ
Summary of the method: (§3)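 Potato dextrose agar base plates overlaid with seeded agar cooled to 40 °C and inoculated with spores from 10-day cultures, final 1 × 10⁶ spores/mL. Compounds dissolved in DMSO at 128 µg/mL and applied on 6 mm filter-paper discs placed on chilled seeded medium. Nystatin positive control, DMSO negative control. Incubation 24–72 h at 37 °C. Inhibition zone diameter read by vernier caliper.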

Candida albicans [6] = experiment: Antimicrobial activity against Candida albicans 3471 at 35 degC after 48 hrs by CLSI method based antimicrobial assay; conditions: for MFC: read-out: MFC99.9; summary of the method: as §2
Pseudomonas aeruginosa [7] = experiment: Antimicrobial activity against Pseudomonas aeruginosa 2036 at 35 degC after 18 to 24 hrs by NCCLS method based antimicrobial assay; conditions: for MBC: read-out: MBC99.9
Staphylococcus aureus [8] = experiment: Antimicrobial activity against Staphylococcus aureus 2079 at 128 ug/disc at 35 degC after 24 hrs by agar-well diffusion assay; conditions: for zone of inhibition at 128 µg/disc: Staphylococcus aureus, 2079, 24 h, read-out: DIZ; summary of the method: as §1
Bacillus subtilis [9] = experiment: Antimicrobial activity against Bacillus subtilis 2250 at 128 ug/disc at 35 degC after 24 hrs by agar-well diffusion assay; conditions: for zone of inhibition at 128 µg/disc: Bacillus subtilis, 2250, 24 h, read-out: DIZ; summary of the method: as §1
Escherichia coli [10] = experiment: Antimicrobial activity against Escherichia coli 2109 at 35 degC after 18 to 24 hrs by NCCLS method based antimicrobial assay; conditions: for MBC: read-out: MBC99.9
Staphylococcus aureus [11] = experiment: Antimicrobial activity against Staphylococcus aureus 2079 at 35 degC after 18 to 24 hrs by NCCLS method based antimicrobial assay; conditions: for MBC: read-out: MBC99.9
Aspergillus niger [12] = experiment: Antimicrobial activity against Aspergillus niger 545 at 128 ug/disc at 37 degC after 24 to 72 hrs by agar-well diffusion assay; conditions: in the assay text read “disc diffusion assay” for “agar-well diffusion assay”; summary of the method: as §3
Escherichia coli [13] = experiment: Antimicrobial activity against Escherichia coli 2109 at 128 ug/disc at 35 degC after 24 hrs by agar-well diffusion assay; conditions: for zone of inhibition at 128 µg/disc: Escherichia coli, 2109, 24 h, read-out: DIZ; summary of the method: as §1

| SMILES | diameter of the inhibition zone (DIZ) (Pseudomonas aeruginosa [1]) | MIC (Bacillus subtilis [2]) | MBC (Bacillus subtilis [2]) | MFC99.9 (Aspergillus niger [4]) | MIC (Aspergillus niger [4]) | MBC99.9 (Pseudomonas aeruginosa [7]) | MIC (Pseudomonas aeruginosa [7]) | zone of inhibition at 128 µg/disc (Staphylococcus aureus [8]) | zone of inhibition at 128 µg/disc (Bacillus subtilis [9]) | MBC99.9 (Escherichia coli [10]) | MIC (Escherichia coli [10]) | MIC (Staphylococcus aureus [11]) | MBC (Staphylococcus aureus [11]) | diameter of the inhibition zone (DIZ) (Aspergillus niger [12]) | MBC99.9 (Bacillus subtilis [2]) | diameter of the inhibition zone (DIZ) (Candida albicans [5]) | MFC99.9 (Candida albicans [6]) | MIC (Candida albicans [6]) | diameter of the inhibition zone (DIZ) (Staphylococcus aureus [8]) | diameter of the inhibition zone (DIZ) (Bacillus subtilis [9]) | other results |
| --- | --- | --- | --- | --- | --- | --- | --- | --- | --- | --- | --- | --- | --- | --- | --- | --- | --- | --- | --- | --- | --- |
| Brc1ccc(/C(Cn2nnc3ccccc32)=N\Nc2nc(-c3ccc(Br)cc3)cs2)cc1 | inactive | 128 µg/mL (≈ 225 µM) | 256 µg/mL (≈ 450 µM) | inactive | inactive | inactive | inactive | 23.4 mm | 17.2 mm | inactive | inactive | 32 µg/mL (≈ 56.3 µM) | 64 µg/mL (≈ 113 µM) | inactive |  |  |  |  |  |  | Ratio (Candida albicans [3]): 2; zone of inhibition at 128 µg/disc (Candida albicans [5]): 18.1 mm; MIC (Candida albicans [6]; Candida albicans, 3471, 48 h): 32 µg/mL (≈ 56.3 µM); MFC (Candida albicans [6]; Candida albicans, 3471, 48 h): 64 µg/mL (≈ 113 µM); diameter of the inhibition zone (DIZ) (Escherichia coli [13]): inactive |
| O=[N+]([O-])c1ccc(-c2csc(N/N=C(/Cn3nnc4ccccc43)c3ccc(Br)cc3)n2)cc1 |  | inactive |  | inactive | inactive |  | 128 µg/mL (≈ 240 µM) |  |  | inactive | inactive | inactive |  | inactive | inactive | inactive | inactive | inactive | inactive | inactive | zone of inhibition at 128 µg/disc (Pseudomonas aeruginosa [1]): 13.2 mm; MBC (Pseudomonas aeruginosa [7]): 256 µg/mL (≈ 479 µM); MBC99.9 (Staphylococcus aureus [11]): inactive; diameter of the inhibition zone (DIZ) (Escherichia coli [13]): inactive |
| FC(F)(F)c1cc(-c2csc(N/N=C(/Cn3nnc4ccccc43)c3ccc(Br)cc3)n2)cc(C(F)(F)F)c1 | inactive | 64 µg/mL (≈ 102 µM) | 128 µg/mL (≈ 205 µM) | inactive | inactive | inactive | inactive | 22.1 mm | 20.3 mm | inactive | inactive | 64 µg/mL (≈ 102 µM) | 64 µg/mL (≈ 102 µM) | inactive |  | inactive | inactive | inactive |  |  | diameter of the inhibition zone (DIZ) (Escherichia coli [13]): inactive |
| FC(F)(F)c1cc(/C(Cn2nnc3ccccc32)=N\Nc2nc(-c3ccc(Br)cc3)cs2)cc(C(F)(F)F)c1 |  | inactive |  | inactive | inactive |  | 64 µg/mL (≈ 102 µM) |  |  | inactive | inactive | inactive |  | inactive | inactive | inactive | inactive | inactive | inactive | inactive | zone of inhibition at 128 µg/disc (Pseudomonas aeruginosa [1]): 15.6 mm; MBC (Pseudomonas aeruginosa [7]): 128 µg/mL (≈ 205 µM); MBC99.9 (Staphylococcus aureus [11]): inactive |
| O=[N+]([O-])c1ccc(-c2csc(N/N=C(/Cn3nnc4ccccc43)c3cc(C(F)(F)F)cc(C(F)(F)F)c3)n2)cc1 | inactive | inactive |  | inactive | inactive | inactive | inactive |  |  |  | 128 µg/mL (≈ 216 µM) | inactive |  | inactive | inactive | inactive | inactive | inactive | inactive | inactive | MBC (Escherichia coli [10]): 256 µg/mL (≈ 433 µM); MBC99.9 (Staphylococcus aureus [11]): inactive; zone of inhibition at 128 µg/disc (Escherichia coli [13]): 13.1 mm |
| FC(F)(F)c1cc(-c2csc(N/N=C(/Cn3nnc4ccccc43)c3ccc(Cl)cc3)n2)cc(C(F)(F)F)c1 | inactive | inactive |  | inactive |  | inactive | inactive |  |  |  | 32 µg/mL (≈ 55.1 µM) | inactive |  | inactive | inactive |  |  |  | inactive | inactive | Ratio (Candida albicans [3]): 2; zone of inhibition at 128 µg/disc (Candida albicans [5]): 13.7 mm; MIC (Candida albicans [6]; Candida albicans, 3471, 48 h): 64 µg/mL (≈ 110 µM); MFC (Candida albicans [6]; Candida albicans, 3471, 48 h): 128 µg/mL (≈ 220 µM); MBC (Escherichia coli [10]): 64 µg/mL (≈ 110 µM); MBC99.9 (Staphylococcus aureus [11]): inactive; zone of inhibition at 128 µg/disc (Escherichia coli [13]): 21.1 mm |
| Fc1ccc(/C(Cn2nnc3ccccc32)=N\Nc2nc(-c3ccc(Br)cc3)cs2)cc1 | inactive | 64 µg/mL (≈ 126 µM) | 128 µg/mL (≈ 252 µM) | inactive | inactive | inactive | inactive | 20.9 mm | 22.8 mm | inactive | inactive | 64 µg/mL (≈ 126 µM) | 128 µg/mL (≈ 252 µM) | inactive |  |  |  |  |  |  | Ratio (Candida albicans [3]): 2; zone of inhibition at 128 µg/disc (Candida albicans [5]): 14.7 mm; MIC (Candida albicans [6]; Candida albicans, 3471, 48 h): 128 µg/mL (≈ 252 µM); MFC (Candida albicans [6]; Candida albicans, 3471, 48 h): 256 µg/mL (≈ 505 µM); diameter of the inhibition zone (DIZ) (Escherichia coli [13]): inactive |
| O=C(N[C@H](CO)[C@H](O)c1ccc([N+](=O)[O-])cc1)C(Cl)Cl [CHLORAMPHENICOL] |  |  | 32 µg/mL (≈ 99 µM) |  |  |  |  | 31.4 mm | 29.2 mm |  |  |  | 32 µg/mL (≈ 99 µM) |  |  |  |  |  |  |  | zone of inhibition at 128 µg/disc (Pseudomonas aeruginosa [1]): 23.9 mm; MBC (Pseudomonas aeruginosa [7]): 32 µg/mL (≈ 99 µM); MBC (Escherichia coli [10]): 32 µg/mL (≈ 99 µM); zone of inhibition at 128 µg/disc (Escherichia coli [13]): 27.6 mm |
| O=[N+]([O-])c1ccc(/C(Cn2nnc3ccccc32)=N\Nc2nc(-c3ccc(Cl)cc3)cs2)cc1 |  | inactive |  | inactive | inactive |  | 64 µg/mL (≈ 131 µM) |  |  |  | 64 µg/mL (≈ 131 µM) | inactive |  | inactive | inactive | inactive | inactive | inactive | inactive | inactive | zone of inhibition at 128 µg/disc (Pseudomonas aeruginosa [1]): 16.7 mm; MBC (Pseudomonas aeruginosa [7]): 128 µg/mL (≈ 261 µM); MBC (Escherichia coli [10]): 128 µg/mL (≈ 261 µM); MBC99.9 (Staphylococcus aureus [11]): inactive; zone of inhibition at 128 µg/disc (Escherichia coli [13]): 18.7 mm |
| O=[N+]([O-])c1ccc(/C(Cn2nnc3ccccc32)=N\Nc2nc(-c3ccc(Br)cc3)cs2)cc1 | inactive | 128 µg/mL (≈ 240 µM) | 256 µg/mL (≈ 479 µM) | inactive | inactive | inactive | inactive | 22.6 mm | 15.3 mm | inactive | inactive | 64 µg/mL (≈ 120 µM) | 128 µg/mL (≈ 240 µM) | inactive |  |  |  |  |  |  | Ratio (Candida albicans [3]): 2; zone of inhibition at 128 µg/disc (Candida albicans [5]): 17.3 mm; MIC (Candida albicans [6]; Candida albicans, 3471, 48 h): 32 µg/mL (≈ 59.9 µM); MFC (Candida albicans [6]; Candida albicans, 3471, 48 h): 64 µg/mL (≈ 120 µM) |
